Assay [1] concerns the target T1, Kappa-type opioid receptor (Homo sapiens, UniProt P41145). Put plainly: Binding affinity for […] [3H]diprenorphine against human Opioid receptor kappa expressed in chinese hamster ovary cells (CHO cells). It counts as cell-based. The method, boiled down:
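Competitive displacement of [3H]diprenorphine binding to membranes from CHO cells stably transfected with human KOR; compounds were first screened at a single concentration.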

Assay [2] addresses T1, Kappa-type opioid receptor. Description: Percent maximal response in enhanced [35S]GTP-gamma-S, binding to human Opioid receptor kappa expressed in CHO cells relative to U50,488H. The assay is classed as functional, cell-based. The method, boiled down:
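Agonist stimulation of [35S]GTPγS binding to membranes of CHO-hKOR cells; efficacy is maximal response expressed as % of that of U50,488H; means of at least three independent experiments run in duplicate.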

The target of assay [3] is T1, Kappa-type opioid receptor. Put plainly: Concentration required to enhance [35S]GTP-gamma-S, binding to human Opioid receptor kappa expressed in CHO cells. It counts as functional, cell-based. The method, boiled down: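 [35S]GTPγS binding to membranes of CHO cells stably expressing human KOR; EC50 for agonist-stimulated enhancement of binding; means of at least three independent experiments run in duplicate.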

T1 sequence (P41145 whole entry): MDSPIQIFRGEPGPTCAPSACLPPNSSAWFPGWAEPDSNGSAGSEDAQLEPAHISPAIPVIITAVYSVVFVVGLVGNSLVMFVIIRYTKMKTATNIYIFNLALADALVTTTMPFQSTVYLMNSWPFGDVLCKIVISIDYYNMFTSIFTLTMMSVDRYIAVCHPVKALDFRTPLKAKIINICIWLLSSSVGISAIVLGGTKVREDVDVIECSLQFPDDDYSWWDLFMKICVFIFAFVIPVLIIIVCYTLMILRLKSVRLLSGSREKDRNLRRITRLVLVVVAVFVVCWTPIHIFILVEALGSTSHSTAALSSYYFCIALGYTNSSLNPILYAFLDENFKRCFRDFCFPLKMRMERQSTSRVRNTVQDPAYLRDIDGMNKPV

Broadly, the Ki is the dissociation constant of the complex between target and ligand, obtained from inhibition or displacement. The low end stands for tighter binding, the high end for weaker binding. Consider `CCCCOC(=O)[C@@H]1C[C@H](OC(C)=O)C(=O)[C@H]2[C@@]1(C)CC[C@H]1C(=O)O[C@H](c3ccoc3)C[C@]21C`, for which the inhibition constant (Ki) in assay [1] was more than 1000 nM.
Same read-out and setting: next, `CC(=O)O[C@H]1C[C@@H](C(=O)O)[C@]2(C)CC[C@H]3C(=O)O[C@H](c4ccoc4)C[C@]3(C)[C@H]2C1=O`: more than 1000 nM; `CC(=O)O[C@H]1C[C@@H](C(=O)NC(Cc2c[nH]cn2)C(=O)OCc2ccccc2)[C@]2(C)CC[C@H]3C(=O)O[C@H](c4ccoc4)C[C@]3(C)[C@H]2C1=O` (some centres undefined): more than 1000 nM; `C#CCCOC(=O)[C@@H]1C[C@H](OC(C)=O)C(=O)[C@H]2[C@@]1(C)CC[C@H]1C(=O)O[C@H](c3ccoc3)C[C@]21C`: more than 1000 nM.
For orientation: EC50 means the concentration at which the effect is half-maximal. Regarding `CC(=O)O[C@H]1C[C@@H](C(=O)N2CCCC2C(=O)OCc2ccccc2)[C@]2(C)CC[C@H]3C(=O)O[C@H](c4ccoc4)C[C@]3(C)[C@H]2C1=O` (some centres undefined), the Efficacy in assay [2] amounted to 100%. The EC50 in assay [3] was 348 nM. Besides, the affinity in assay [1], expressed as Ki, was 210 nM.
For the compound `CCCOC(=O)[C@@H]1C[C@H](OC(C)=O)C(=O)[C@H]2[C@@]1(C)CC[C@H]1C(=O)O[C@H](c3ccoc3)C[C@]21C`, in assay [1], the Ki was more than 1000 nM.
As to `CC(=O)O[C@H]1C[C@@H](C(=O)NCC(=O)OCc2ccccc2)[C@]2(C)CC[C@H]3C(=O)O[C@H](c4ccoc4)C[C@]3(C)[C@H]2C1=O`, the Efficacy in assay [2] amounted to 105%. Further, in assay [3], the EC50 worked out at 227 nM. Moreover, in assay [1], the affinity corresponds to a Ki of 470 nM.
Turning to `CC(=O)O[C@H]1C[C@@H](C(=O)NCCO)[C@]2(C)CC[C@H]3C(=O)O[C@H](c4ccoc4)C[C@]3(C)[C@H]2C1=O`, the Ki in assay [1] was more than 1000 nM.
In the case of `CC(=O)O[C@H]1C[C@@H](C(=O)NN2CCC(C)CC2)[C@]2(C)CC[C@H]3C(=O)O[C@H](c4ccoc4)C[C@]3(C)[C@H]2C1=O`, the Ki in assay [1] is more than 1000 nM.
Consider `C#CCCCOC(=O)[C@@H]1C[C@H](OC(C)=O)C(=O)[C@@H]2[C@@]3(C)C[C@@H](c4ccoc4)OC(=O)[C@H]3CC[C@]21C`, for which the Ki in assay [1] is more than 1000 nM.
`CC(=O)O[C@H]1C[C@@H](C(=O)NCC(=O)OCc2ccccc2)[C@]2(C)CC[C@@H]3C(=O)O[C@H](c4ccoc4)C[C@]3(C)[C@H]2C1=O` displayed a Ki in assay [1] of more than 1000 nM.
For the compound `CC(=O)O[C@H]1C[C@@H](C(=O)NC(C)C(=O)OCc2ccccc2)[C@]2(C)CC[C@@H]3C(=O)O[C@H](c4ccoc4)C[C@]3(C)[C@H]2C1=O` (some centres undefined), the Ki in assay [1] was more than 1000 nM.
With `CC(=O)O[C@H]1C[C@@H](C(=O)O)[C@]2(C)CC[C@@H]3C(=O)O[C@H](c4ccoc4)C[C@]3(C)[C@H]2C1=O`, the Efficacy in assay [2] was found to be 94%. Besides, the EC50 in assay [3] is 74.1 nM. In addition, the Ki in assay [1] is 48.6 nM.
Consider `CC(=O)O[C@H]1C[C@@H](C(=O)N2CCCC2C(=O)OCc2ccccc2)[C@]2(C)CC[C@@H]3C(=O)O[C@H](c4ccoc4)C[C@]3(C)[C@H]2C1=O` (some centres undefined), for which the Ki in assay [1] is more than 1000 nM.
With `CC(=O)O[C@H]1C[C@@H](C(=O)NC(C)C(=O)OCc2ccccc2)[C@]2(C)CC[C@H]3C(=O)O[C@H](c4ccoc4)C[C@]3(C)[C@H]2C1=O` (some centres undefined), the Efficacy in assay [2] amounted to 95%. For the same compound, in assay [3], the EC50 amounted to 46.7 nM. In assay [1], this compound yielded a Ki of 26.9 nM.
For `C#CCCCOC(=O)[C@@H]1C[C@H](OC(C)=O)C(=O)[C@H]2[C@@]1(C)CC[C@H]1C(=O)O[C@H](c3ccoc3)C[C@]21C`, the Efficacy in assay [2] came to 104%. Further, the EC50 in assay [3] was 224 nM. Also, the affinity in assay [1] corresponds to a Ki of 201 nM.
In the case of `CC(=O)O[C@H]1C[C@@H](C(=O)NCc2ccccc2)[C@]2(C)CC[C@H]3C(=O)O[C@H](c4ccoc4)C[C@]3(C)[C@H]2C1=O`, the Ki in assay [1] is more than 1000 nM.
`CCCCCOC(=O)[C@@H]1C[C@H](OC(C)=O)C(=O)[C@H]2[C@@]1(C)CC[C@H]1C(=O)O[C@H](c3ccoc3)C[C@]21C` gave a Ki in assay [1] of more than 1000 nM.
In turn, `C=CCOC(=O)[C@@H]1C[C@H](OC(C)=O)C(=O)[C@H]2[C@@]1(C)CC[C@H]1C(=O)O[C@H](c3ccoc3)C[C@]21C` came in with a Ki in assay [1] of more than 1000 nM.
Take `COCOC(=O)[C@@H]1C[C@H](OC(C)=O)C(=O)[C@H]2[C@@]1(C)CC[C@H]1C(=O)O[C@H](c3ccoc3)C[C@]21C`: the Efficacy in assay [2] amounted to 105%. For the same compound, in assay [3], the EC50 was 58.2 nM. This compound also came in with a Ki in assay [1] of 99.6 nM.
In assay [1], `CC(=O)O[C@H]1C[C@@H](C(=O)NC2CC2)[C@]2(C)CC[C@H]3C(=O)O[C@H](c4ccoc4)C[C@]3(C)[C@H]2C1=O` returned a Ki of more than 1000 nM.
Same read-out and setting: next, `CC(=O)O[C@H]1C[C@@H](C(=O)OCc2ccccc2)[C@]2(C)CC[C@H]3C(=O)O[C@H](c4ccoc4)C[C@]3(C)[C@H]2C1=O`: more than 1000 nM.
For the compound `CCOC(=O)[C@@H]1C[C@H](OC(C)=O)C(=O)[C@H]2[C@@]1(C)CC[C@H]1C(=O)O[C@H](c3ccoc3)C[C@]21C`, the Efficacy in assay [2] was found to be 110%. For the same compound, in assay [3], the EC50 is 94.4 nM. The same compound displayed a Ki in assay [1] of 28.5 nM.
In assay [1], `CC(=O)O[C@H]1C[C@@H](C(=O)NCCC#N)[C@]2(C)CC[C@H]3C(=O)O[C@H](c4ccoc4)C[C@]3(C)[C@H]2C1=O` registered an inhibition constant (Ki) of more than 1000 nM.
As for `COCOC(=O)[C@@H]1C[C@H](OC(C)=O)C(=O)[C@@H]2[C@@]3(C)C[C@@H](c4ccoc4)OC(=O)[C@H]3CC[C@]21C`, the Efficacy in assay [2] was 102%. Moreover, in assay [3], the EC50 amounted to 191 nM. Further, in assay [1], the Ki was 110 nM.
`CC(=O)O[C@H]1C[C@@H](C(=O)NCCc2ccccc2)[C@]2(C)CC[C@H]3C(=O)O[C@H](c4ccoc4)C[C@]3(C)[C@H]2C1=O` displayed a Ki in assay [1] of more than 1000 nM.
`CC(=O)O[C@H]1C[C@@H](C(=O)NC(CO)C(=O)OCc2ccccc2)[C@]2(C)CC[C@H]3C(=O)O[C@H](c4ccoc4)C[C@]3(C)[C@H]2C1=O` (some centres undefined) showed a Ki in assay [1] of more than 1000 nM.
For `CCCCCCCCOC(=O)[C@@H]1C[C@H](OC(C)=O)C(=O)[C@H]2[C@@]1(C)CC[C@H]1C(=O)O[C@H](c3ccoc3)C[C@]21C`, the Ki in assay [1] was more than 1000 nM.
The compound `CC(=O)O[C@H]1C[C@@H](C(=O)NN2CCOCC2)[C@]2(C)CC[C@H]3C(=O)O[C@H](c4ccoc4)C[C@]3(C)[C@H]2C1=O` registered a Ki in assay [1] of more than 1000 nM.
The same measure, in the same setting: the value for `CCOC(=O)[C@@H]1C[C@H](OC(C)=O)C(=O)[C@@H]2[C@@]3(C)C[C@@H](c4ccoc4)OC(=O)[C@H]3CC[C@]21C` was more than 1000 nM.
On to `CC(=O)O[C@H]1C[C@@H](C(=O)NC2CC2)[C@]2(C)CC[C@@H]3C(=O)O[C@H](c4ccoc4)C[C@]3(C)[C@H]2C1=O`, for which the Efficacy in assay [2] was determined as 95%. Also, in assay [3], the EC50 is 840 nM. The compound further registered an inhibitory constant (Ki) in assay [1] of 475 nM.
